The values that follow come from ChEMBL document CHEMBL3286182, “4-aminoquinolone piperidine amides: noncovalent inhibitors of DprE1 with long residence time and potent antimycobacterial activity” (J Med Chem, 2014).

Converted amounts (≈) assume the structure as drawn. A value given as a limit tells only on which side of the number the result lay.

As a reminder, the IC50 is the midpoint of a concentration-inhibition curve. In general, solubility refers to the concentration that dissolves in the medium under given conditions. A low value points to little dissolved substance. By fraction unbound is commonly meant the share of the substance not bound to proteins or other matrix. A low value points to extensive binding. Broadly, the MIC is the least concentration at which growth counts as inhibited. A low value points to inhibition by little substance. As usually defined, the logD is lipophilicity at a set pH, counting ionised and neutral species.

The nature of data set [1]: Cytotoxicity against human A549 cells after 72 hrs by resazurin based fluorescence assay. The note with it: read-out: MIC. The data set is classed as cell-based. Put shortly:
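Cytotoxicity read as MMIC, the MIC on the A549 cell line.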
On the technique in general: Alamar Blue is a resazurin reagent that responds to reducing activity.

Data set [2] can be described thus: Inhibition of Mycobacterium smegmatis recombinant DprE1 using farnesylphosphoryl-beta-D-ribofuranose as substrate assessed as conversion of amplex red to resorufin after 30 mins. Also noted: species or system Mycolicibacterium smegmatis. Put shortly: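 Msm DprE1 (thioredoxin-6His fusion of Msm Rv3790) at 75 nM, preincubated 30 min with 10 μM FAD. Buffer: 50 mM glycylglycine pH 8.5, 200 mM potassium glutamate, 0.002% Brij-35, 2% DMSO, 25 °C. Started with 300 μM farnesylphosphoryl-β-D-ribofuranose, 0.01 mg/mL HRP and 50 μM Amplex Red.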

Data set [3] in a line: Permeability of the compound from apical to basolateral side in human Caco2 cells. It is filed as ADME, cell-based. The note with it: Caco-2, read-out: permeability. On the technique in general: Passage across Caco-2 layers is used to estimate intestinal permeability.
The nature of data set [4]: Solubility of the compound in fed-state simulated intestinal fluid at pH 6.5. It is filed as ADME.
In data set [5] the target is Cytochrome P450 3A4 (Homo sapiens, UniProt P08684). The data set is described as follows: Inhibition of CYP3A4 (unknown origin). It is filed as ADME. Put shortly:
(§1)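 CYP inhibition IC50 measured on isoforms CYP3A4, CYP2D6, CYP2C9, CYP2C19 and CYP1A2.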

In data set [6] the target is Cytochrome P450 2D6 (Homo sapiens, UniProt P10635). Nature of the data set: Inhibition of CYP2D6 (unknown origin). The data set is classed as ADME. Put shortly:
as §1

The target of data set [7] is T1, Cytochrome P450 1A2 (Homo sapiens, UniProt P05177).
T1 sequence (P05177 whole entry): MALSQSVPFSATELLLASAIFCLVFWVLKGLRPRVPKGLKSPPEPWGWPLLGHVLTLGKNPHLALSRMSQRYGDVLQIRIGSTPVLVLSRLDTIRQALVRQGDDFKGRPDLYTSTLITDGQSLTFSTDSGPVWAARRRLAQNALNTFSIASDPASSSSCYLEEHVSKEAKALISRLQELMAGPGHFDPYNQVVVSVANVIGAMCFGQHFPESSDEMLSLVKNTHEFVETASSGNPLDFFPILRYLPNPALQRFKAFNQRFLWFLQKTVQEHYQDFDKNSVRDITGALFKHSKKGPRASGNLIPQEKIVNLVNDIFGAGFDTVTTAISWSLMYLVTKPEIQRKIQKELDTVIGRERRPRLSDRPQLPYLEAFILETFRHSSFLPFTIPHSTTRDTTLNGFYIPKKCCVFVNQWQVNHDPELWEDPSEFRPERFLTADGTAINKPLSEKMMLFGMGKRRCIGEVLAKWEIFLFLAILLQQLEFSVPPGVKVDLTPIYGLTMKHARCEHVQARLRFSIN
The data set is described as follows: Inhibition of CYP1A2 (unknown origin). It is filed as ADME. Put shortly:
as §1

Data set [8] addresses Cytochrome P450 2C19 (Homo sapiens, UniProt P33261). Nature of the data set: Inhibition of CYP2C19 (unknown origin). It is filed as ADME. An outline of the steps: as §1
The nature of data set [9]: Fraction unbound in human plasma at 20 uM after 18 hrs by equilibrium dialysis method. The data set is classed as ADME, cell-free. On the technique in general: In equilibrium dialysis free small molecules cross a membrane that holds back macromolecules.
Data set [10] in a line: Intrinsic clearance in rat cryopreserved hepatocytes assessed per 10^6 cells at 1 uM up to 120 mins by LC-MS/MS analysis. It is filed as ADME, cell-based, Hepatocyte. To be noted: read-out: CLH.
Data set [11] can be described thus: Solubility of the compound in 0.1 M phosphate buffer at pH 7.4 after 24 hrs by UV and MS analysis. The data set is classed as physicochemical.
The nature of data set [12]: Intrinsic clearance in human liver microsomes at 1 uM up to 30 mins by LC-MS/MS analysis. To be noted: read-out: CLH. The data set is classed as ADME.
For data set [13], the target named is Cytochrome P450 2C9 (Homo sapiens, UniProt P11712). Nature of the data set: Inhibition of CYP2C9 (unknown origin). It is filed as ADME. An outline of the steps:
as §1

The subject of data set [14] is Mycobacterium tuberculosis. Nature of the data set: Antimycobacterial activity against Mycobacterium tuberculosis H37Rv after 5 days by standard microdilution method. To be noted: 120 h. It is filed as functional.
Data set [15] concerns the target Voltage-gated inwardly rectifying potassium channel KCNH2 (Homo sapiens, UniProt Q12809). The data set is described as follows: Inhibition of human ERG by medium-throughput electrophysiology.
Data set [16] is described as follows: Octanol-water partition coefficient, log D of the compound by shake-flask method. It is filed as physicochemical.
Data set [17] in a line: Permeability of the compound from basolateral to apical side in human Caco2 cells. To be noted: Caco-2, read-out: permeability. It is filed as ADME, cell-based.
Data set [18] concerns the target T2, Adenosine receptor A1 (Homo sapiens, UniProt P30542).
T2 sequence (P30542 whole entry): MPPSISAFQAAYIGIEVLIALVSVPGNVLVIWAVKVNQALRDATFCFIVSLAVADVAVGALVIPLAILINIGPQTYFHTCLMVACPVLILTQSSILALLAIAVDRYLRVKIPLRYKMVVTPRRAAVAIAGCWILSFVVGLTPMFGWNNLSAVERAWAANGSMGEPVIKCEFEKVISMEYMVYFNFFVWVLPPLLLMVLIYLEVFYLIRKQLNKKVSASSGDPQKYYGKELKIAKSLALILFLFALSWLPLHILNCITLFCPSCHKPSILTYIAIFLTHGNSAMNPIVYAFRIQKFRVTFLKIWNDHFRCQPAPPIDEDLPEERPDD
The data set is described as follows: Inhibition of adenosine A1 receptor (unknown origin). Put shortly:
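Secondary pharmacology panel of binding, enzyme and functional assays covering 24 molecular targets. Activity recorded as a defined Ki/IC50/EC50.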

Voltage-gated inwardly rectifying potassium channel KCNH2, sequence (Q12809 whole entry): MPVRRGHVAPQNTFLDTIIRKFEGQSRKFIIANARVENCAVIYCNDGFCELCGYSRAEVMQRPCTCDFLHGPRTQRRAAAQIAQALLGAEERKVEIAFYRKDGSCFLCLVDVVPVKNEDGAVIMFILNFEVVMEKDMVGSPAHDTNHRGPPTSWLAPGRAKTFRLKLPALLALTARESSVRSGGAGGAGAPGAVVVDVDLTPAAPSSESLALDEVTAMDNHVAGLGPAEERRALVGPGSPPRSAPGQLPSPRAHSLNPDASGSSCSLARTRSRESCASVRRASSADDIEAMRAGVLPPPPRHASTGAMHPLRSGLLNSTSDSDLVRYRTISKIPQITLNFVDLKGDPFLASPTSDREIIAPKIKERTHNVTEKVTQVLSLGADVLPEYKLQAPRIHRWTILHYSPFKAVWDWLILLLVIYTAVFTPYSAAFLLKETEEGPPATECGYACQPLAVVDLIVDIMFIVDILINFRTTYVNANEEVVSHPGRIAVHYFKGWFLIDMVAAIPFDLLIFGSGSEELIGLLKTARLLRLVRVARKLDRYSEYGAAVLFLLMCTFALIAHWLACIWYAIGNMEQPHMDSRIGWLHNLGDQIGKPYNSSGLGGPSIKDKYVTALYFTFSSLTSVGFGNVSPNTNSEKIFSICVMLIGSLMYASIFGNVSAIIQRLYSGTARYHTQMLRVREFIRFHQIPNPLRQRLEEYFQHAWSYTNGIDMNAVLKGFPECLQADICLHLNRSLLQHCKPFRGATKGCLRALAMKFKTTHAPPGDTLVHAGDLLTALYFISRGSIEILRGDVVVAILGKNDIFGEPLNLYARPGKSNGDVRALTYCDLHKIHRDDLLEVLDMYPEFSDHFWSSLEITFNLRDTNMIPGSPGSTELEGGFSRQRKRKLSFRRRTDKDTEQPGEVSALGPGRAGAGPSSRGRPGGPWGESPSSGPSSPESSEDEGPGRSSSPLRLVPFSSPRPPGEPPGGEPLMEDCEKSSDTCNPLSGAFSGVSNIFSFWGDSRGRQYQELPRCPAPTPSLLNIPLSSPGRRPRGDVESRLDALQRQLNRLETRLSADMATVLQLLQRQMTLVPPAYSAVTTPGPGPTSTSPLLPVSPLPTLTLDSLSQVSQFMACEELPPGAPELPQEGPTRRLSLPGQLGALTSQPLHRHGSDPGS
Cytochrome P450 2C19, sequence (P33261 whole entry): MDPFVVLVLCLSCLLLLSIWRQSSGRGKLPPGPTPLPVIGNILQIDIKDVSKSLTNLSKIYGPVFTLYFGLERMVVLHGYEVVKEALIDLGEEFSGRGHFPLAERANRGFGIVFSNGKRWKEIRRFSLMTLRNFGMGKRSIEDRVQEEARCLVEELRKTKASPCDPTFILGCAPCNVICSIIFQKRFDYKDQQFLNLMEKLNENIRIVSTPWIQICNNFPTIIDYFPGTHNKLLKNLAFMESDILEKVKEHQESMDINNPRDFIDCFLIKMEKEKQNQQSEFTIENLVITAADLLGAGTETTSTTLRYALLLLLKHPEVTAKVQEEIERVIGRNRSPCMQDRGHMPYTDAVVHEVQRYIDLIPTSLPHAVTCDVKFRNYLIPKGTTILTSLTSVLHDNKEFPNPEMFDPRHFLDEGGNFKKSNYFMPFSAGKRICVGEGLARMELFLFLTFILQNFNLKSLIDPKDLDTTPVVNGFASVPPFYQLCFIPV
Cytochrome P450 3A4, sequence (P08684 whole entry, canonical isoform): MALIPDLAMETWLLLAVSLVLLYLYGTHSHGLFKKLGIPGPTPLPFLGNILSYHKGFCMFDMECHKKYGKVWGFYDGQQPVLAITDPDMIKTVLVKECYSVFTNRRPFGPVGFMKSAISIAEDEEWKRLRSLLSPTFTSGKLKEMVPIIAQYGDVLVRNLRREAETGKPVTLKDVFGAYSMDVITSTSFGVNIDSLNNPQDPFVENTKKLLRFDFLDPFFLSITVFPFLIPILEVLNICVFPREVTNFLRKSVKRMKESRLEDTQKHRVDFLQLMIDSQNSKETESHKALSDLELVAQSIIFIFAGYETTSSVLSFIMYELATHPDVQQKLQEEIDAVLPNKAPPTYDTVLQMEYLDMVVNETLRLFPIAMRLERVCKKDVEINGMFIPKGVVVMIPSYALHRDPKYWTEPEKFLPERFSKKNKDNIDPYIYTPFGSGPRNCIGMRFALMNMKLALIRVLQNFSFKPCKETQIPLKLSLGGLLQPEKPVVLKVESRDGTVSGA
Cytochrome P450 2C9, sequence (P11712 whole entry): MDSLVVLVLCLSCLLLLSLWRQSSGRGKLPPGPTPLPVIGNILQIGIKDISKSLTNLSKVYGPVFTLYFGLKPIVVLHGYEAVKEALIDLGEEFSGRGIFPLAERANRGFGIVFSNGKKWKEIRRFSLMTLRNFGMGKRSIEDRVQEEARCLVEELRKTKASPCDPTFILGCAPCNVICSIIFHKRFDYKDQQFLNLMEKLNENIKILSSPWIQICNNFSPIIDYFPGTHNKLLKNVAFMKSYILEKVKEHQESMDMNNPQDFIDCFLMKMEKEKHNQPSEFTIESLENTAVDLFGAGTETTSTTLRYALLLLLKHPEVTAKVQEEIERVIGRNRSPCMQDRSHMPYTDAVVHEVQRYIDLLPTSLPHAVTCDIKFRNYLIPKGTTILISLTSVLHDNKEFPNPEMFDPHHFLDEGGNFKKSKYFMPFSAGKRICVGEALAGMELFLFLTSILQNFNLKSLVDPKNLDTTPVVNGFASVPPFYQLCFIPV
Cytochrome P450 2D6, sequence (P10635 whole entry): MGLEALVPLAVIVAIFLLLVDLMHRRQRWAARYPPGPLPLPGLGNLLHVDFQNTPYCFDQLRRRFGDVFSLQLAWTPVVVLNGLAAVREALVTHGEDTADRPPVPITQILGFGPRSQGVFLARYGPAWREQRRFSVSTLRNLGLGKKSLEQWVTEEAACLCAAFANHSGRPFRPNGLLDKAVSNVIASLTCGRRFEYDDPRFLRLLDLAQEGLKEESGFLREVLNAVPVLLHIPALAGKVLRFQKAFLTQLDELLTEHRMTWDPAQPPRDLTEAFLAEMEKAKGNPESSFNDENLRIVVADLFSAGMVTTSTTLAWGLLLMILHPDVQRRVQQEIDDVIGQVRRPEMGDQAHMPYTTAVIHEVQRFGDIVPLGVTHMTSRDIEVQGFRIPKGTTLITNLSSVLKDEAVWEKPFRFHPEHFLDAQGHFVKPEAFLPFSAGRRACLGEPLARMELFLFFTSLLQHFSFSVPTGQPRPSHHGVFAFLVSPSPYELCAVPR

Regarding `Cc1onc(C(=O)N2[C@@H]3CC[C@H]2C[C@@H](Nc2cc(=O)n(C)c4nccnc24)C3)c1C`, the MCC at 72 h in data set [1] is above 50 µM. The IC50 is 0.183 µM in data set [2] and above 33 µM in data set [15]. Also, the Papp A→B in [3] is 33 ×10⁻⁶ cm/s. In [4], this compound registered a solubility of 307 µM (≈ 125 µg/mL). Besides, the INH in data set [5], in data set [6], in [7], in data set [8] and in data set [13] was above 30 µM in each case. The compound further displayed a fraction unbound at 18 h, 20 µM in data set [9] of 0.05. Moreover, in data set [10], the hepatocyte CLint at 1 µM worked out at 20 µL/min/1e6 cells. Further, the solubility at 24 h in data set [11] turned out to be 132 µM (≈ 53.9 µg/mL). The microsomal CLint at 1 µM in data set [12] is 100 µL/min/mg. In addition, the MIC in [14] is 6.2 µM (≈ 2.53 µg/mL). The compound further returned a logD in data set [16] of 1.8. In addition, the Papp B→A in data set [17] was 21 ×10⁻⁶ cm/s.
Consider `Cn1ncc(C(=O)N2[C@@H]3CC[C@H]2C[C@@H](Nc2n[nH]c4ccc(F)cc24)C3)c1Cl`, for which the MCC at 72 h in data set [1] was above 50 µM. Moreover, the IC50 in [2] was 0.12 µM; in data set [18], 8 µM; in data set [15] it was above 33 µM. Moreover, in data set [3], the Papp A→B stood at 20 ×10⁻⁶ cm/s. Further, the INH in data set [5], in data set [6], in [7], in data set [8] and in data set [13] was above 30 µM throughout. Besides, the fraction unbound at 18 h, 20 µM in [9] came out at 0.08. The hepatocyte CLint at 1 µM in data set [10] stood at 9 µL/min/1e6 cells. This compound also displayed a solubility at 24 h in data set [11] above 1000 µM. For the same compound, the microsomal CLint at 1 µM in [12] was 4 µL/min/mg. The same compound yielded an MIC in [14] of 6.25 µM (≈ 2.52 µg/mL). In data set [16], this compound displayed a logD of 1.9. In data set [17], the Papp B→A worked out at 31 ×10⁻⁶ cm/s.
Take `Cn1ncc(C(=O)N2[C@@H]3CC[C@H]2C[C@@H](Nc2cc(=O)n(C)c4ncccc24)C3)c1Cl`: the MCC at 72 h in data set [1] is above 50 µM. For the same compound, the results for the IC50 in [2] and in [15] were 0.026 µM and above 33 µM, respectively. In data set [3], the Papp A→B is 1 ×10⁻⁶ cm/s. Also, the concentration in solution in data set [4] (solubility) came to 100 µM (≈ 42.7 µg/mL). Also, the INH in data set [5], in data set [6], in data set [7], in data set [8] and in data set [13] was above 30 µM throughout. This compound returned a fraction unbound at 18 h, 20 µM in [9] of 0.01. Also, in data set [10], the hepatocyte CLint at 1 µM came out at 3 µL/min/1e6 cells. The compound further returned a solubility at 24 h in data set [11] of 20 µM (≈ 8.54 µg/mL). Further, in [12], the microsomal CLint at 1 µM came to 37 µL/min/mg. Further, the minimum inhibitory concentration (MIC) in data set [14] worked out at 0.25 µM (≈ 0.107 µg/mL). The logD in data set [16] stood at 1.8. For the same compound, in data set [17], the Papp B→A amounted to 36 ×10⁻⁶ cm/s.
